This note sets out measurements from ChEMBL document CHEMBL4043302, “Lead Diversification at the Nanomole Scale Using Liver Microsomes and Quantitative Nuclear Magnetic Resonance Spectroscopy: Application to Phosphodiesterase 2 Inhibitors” (J Med Chem, 2018).

In data set [1] the target is cGMP-dependent 3',5'-cyclic phosphodiesterase (Homo sapiens, UniProt O00408). Briefly: Inhibition of human PDE2A1 using 3',5'-[3H]cGMP as substrate after 30 mins by scintillation proximity assay.
A short description of data set [2]: (§1) Apparent permeability across RRCK cells after 1.5 hrs. The data set is classed as ADME, cell-based, Canis lupus familiaris, MDCKII-LE. The settings on record: dog, MDCK.
Data set [3] in a line: Metabolic stability in human hepatocytes at 1 uM after 0.5 to 4 hrs by HPLC-HRMS method. The data set is classed as ADME, cell-based, Hepatocyte. The gist of the method:
(§2)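 Compound at 1 µM was dried from d6-DMSO and redissolved in Williams E medium. Pooled human hepatocytes were added at 680000 cells/mL. Samples were quenched in water/CH3CN (2:1) with 2% formic acid and clozapine as internal standard, then analysed by HPLC-HRMS in positive-ion full scan. k came from the slope of ln peak-area ratio versus time; CLint = k / cell concentration. Non-specific binding was not measured.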

The nature of data set [4]: Drug level in hamster liver microsomes treated with 7-(5-(4-Methoxyphenyl)-1,3-dimethyl-1H-pyrazol-4-yl)-2,5-dimethylimidazo[5,1-f ][1,2,4]triazin-4(3H)-one at 20 uM after 1.5 hrs by UHPLC-UV-HRMS method. The data set is classed as ADME, microsome. To be noted: cricetinae. In a few lines:
(§3)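 Preparative incubation: substrate 20 µM with liver microsomes (2 mg/mL) of the listed species in 0.1 M potassium phosphate, pH 7.5, with MgCl2 3.3 mM and NADPH 1.3 mM. Run at 37°C in a shaking water bath and stopped with an equal volume of CH3CN. Products were fractionated by HPLC and quantified by qNMR in d6-DMSO.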
On the technique in general: Microsomes from liver hold many membrane-bound enzymes, among them those of drug oxidation.

Data set [5] is described as follows: Drug level in cynomolgus monkey liver microsomes treated with 7-(1,3-Dimethyl-5-(5-(trifluoromethyl)pyridine-2-yl)-1H-pyrazol-4-yl)-2,5-dimethylimidazo[5,1-f ][1,2,4]triazin-4(3H)-one at 20 uM after 1.2 hrs by UHPLC-UV-HRMS method. The data set is classed as ADME, Macaca fascicularis, microsome. In a few lines: as §3
Data set [6] is described as follows: Intrinsic clearance in human hepatocytes assessed per million cells at 1 uM after 0.5 to 4 hrs by HPLC-HRMS method. The data set is classed as ADME, cell-based, Hepatocyte. The settings on record: for hepatocyte CLint at 1 µM: human hepatocytes, read-out: CLH. The gist of the method:
as §2

The next data set has as its system Liver. Briefly: Drug level in human liver microsomes treated with 2-(3,4-dimethoxybenzyl)-7-((2S,3R)-2-hydroxy-6-phenylhexan-3-yl)-5-methylimidazo[1,5-f][1,2,4]triazin-4(3H)-one at 20 uM after 1 hr by UHPLC-UV-HRMS method. The data set is classed as ADME, microsome. In a few lines: as §3
Data set [7] is described as follows: Drug level in cynomolgus monkey liver microsomes treated with 5-(Difluoromethyl)-7-(1,3-dimethyl-5-(4-(trifluoromethyl)phenyl)-1H-pyrazol-4-yl)-2-methylimidazo[5,1-f ][1,2,4]triazin-4(3H)-one at 20 uM after 1.5 hrs by UHPLC-UV-HRMS method. The data set is classed as ADME, Macaca fascicularis, microsome. In a few lines: as §3
The next data set deals with MDCKII-LE. The description is as §1. The settings on record: dog, mdckii-le, 1.5 h. The data set is classed as ADME, cell-based, Canis lupus familiaris.
Data set [8] is described as follows: Drug metabolism in rabbit liver microsomes assessed as 5-(Hydroxymethyl)-7-(5-(3-(hydroxymethyl)-4-(trifluoromethyl)phenyl)-1,3-dimethyl-1H-pyrazol-4-yl)-2-methylimidazo[5,1-f ][1,2,4]triazin-4(3H)-one formation at 20 uM after 1 hr by UHPLC-UV-HRMS method. The data set is classed as ADME, Oryctolagus cuniculus, microsome. In a few lines: as §3
Data set [9] in a line: Drug metabolism in rabbit liver microsomes assessed as 7-(3-(Hydroxymethyl)-5-(3-(hydroxymethyl)-4-(trifluoromethyl)-phenyl)-1-methyl-1H-pyrazol-4-yl)-2,5-dimethylimidazo[5,1-f ]-[1,2,4]triazin-4(3H)-one formation at 20 uM after 1 hr by UHPLC-UV-HRMS method. The format is ADME, Oryctolagus cuniculus, microsome. In a few lines: as §3
Data set [10] in a line: Drug metabolism in rabbit liver microsomes assessed as 7-(5-(3-(Hydroxymethyl)-4-(trifluoromethyl)phenyl)-1,3-dimethyl-1H-pyrazol-4-yl)-2,5-dimethylimidazo[5,1-f ][1,2,4]triazin-4(3H)-one formation at 20 uM after 1 hr by UHPLC-UV-HRMS method. The data set is classed as ADME, Oryctolagus cuniculus, microsome. The gist of the method: as §3
The nature of data set [11]: Drug metabolism in rabbit liver microsomes assessed as 5-(Hydroxymethyl)-7-(3-(hydroxymethyl)-1-methyl-5-(3-methyl-4-(trifluoromethyl)phenyl)-1H-pyrazol-4-yl)-2-methylimidazo[5,1-f ][1,2,4]triazin-4(3H)-one formation at 20 uM after 1 hr by UHPLC-UV-HRMS method. The data set is classed as ADME, Oryctolagus cuniculus, microsome. In a few lines: as §3
A short description of data set [12]: Drug metabolism in rabbit liver microsomes assessed as 7-(1,3-Dimethyl-5-(3-methyl-4-(trifluoromethyl)phenyl)-1H-pyrazol-4-yl)-5-(hydroxymethyl)-2-methylimidazo[5,1-f ][1,2,4]triazin-4(3H)-one formation at 20 uM after 1 hr by UHPLC-UV-HRMS method. The data set is classed as ADME, Oryctolagus cuniculus, microsome. The gist of the method: as §3
Data set [13] can be described thus: Drug metabolism in rabbit liver microsomes assessed as 4-(2,5-Dimethyl-4-oxo-3,4-dihydroimidazo[5,1-f ][1,2,4]triazin-7-yl)-1-methyl-5-(3-methyl-4-(trifluoromethyl)phenyl)-1H-pyrazole-3-carboxylic acid formation at 20 uM after 1 hr by UHPLC-UV-HRMS method. The format is ADME, Oryctolagus cuniculus, microsome. In a few lines: as §3

Chain of cGMP-dependent 3',5'-cyclic phosphodiesterase (O00408 whole entry): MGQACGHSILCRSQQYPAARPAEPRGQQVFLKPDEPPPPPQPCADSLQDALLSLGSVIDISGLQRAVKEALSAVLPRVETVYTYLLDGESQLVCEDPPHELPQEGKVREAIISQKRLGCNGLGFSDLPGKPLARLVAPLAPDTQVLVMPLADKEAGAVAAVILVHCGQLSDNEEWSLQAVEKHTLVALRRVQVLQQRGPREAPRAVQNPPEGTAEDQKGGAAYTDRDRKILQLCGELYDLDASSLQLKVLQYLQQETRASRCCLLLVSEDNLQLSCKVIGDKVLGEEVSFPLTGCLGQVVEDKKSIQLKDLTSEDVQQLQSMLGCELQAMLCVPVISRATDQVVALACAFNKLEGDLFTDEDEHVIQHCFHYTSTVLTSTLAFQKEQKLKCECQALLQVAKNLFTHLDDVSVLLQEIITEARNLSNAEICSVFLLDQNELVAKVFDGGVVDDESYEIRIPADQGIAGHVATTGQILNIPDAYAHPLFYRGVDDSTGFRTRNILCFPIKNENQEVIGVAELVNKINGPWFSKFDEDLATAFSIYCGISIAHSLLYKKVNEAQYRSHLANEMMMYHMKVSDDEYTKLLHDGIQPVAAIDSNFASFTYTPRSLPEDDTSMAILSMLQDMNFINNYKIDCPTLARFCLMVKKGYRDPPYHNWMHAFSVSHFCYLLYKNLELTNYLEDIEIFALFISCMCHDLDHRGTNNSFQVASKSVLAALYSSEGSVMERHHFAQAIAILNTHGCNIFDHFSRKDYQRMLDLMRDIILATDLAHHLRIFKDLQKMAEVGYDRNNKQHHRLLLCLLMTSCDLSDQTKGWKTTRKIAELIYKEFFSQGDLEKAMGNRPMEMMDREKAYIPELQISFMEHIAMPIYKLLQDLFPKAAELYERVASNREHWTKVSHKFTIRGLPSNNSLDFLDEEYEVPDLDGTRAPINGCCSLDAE

The compound `Cc1nn2c(-c3c(C)n[nH]c3-c3ccc(O)nc3)nc(C)c2c(=O)[nH]1` displayed an IC50 in data set [1] of more than 2000 nM. Besides, in data set [2], the Papp at 1.5 h was less than 0.5 ×10⁻⁶ cm/s. Further, the Stability entry in data set [3] is “Stable”. Also, in data set [4], the Drug metabolism result is listed as “Metabolite_Detected”.

In the case of `Cc1nn2c(-c3c(CO)nn(C)c3-c3ccc(C(F)(F)F)cn3)nc(C)c2c(=O)[nH]1`, the Papp at 1.5 h in data set [2] is less than 0.5 ×10⁻⁶ cm/s. In data set [3], the Stability result is on record as “Stable”. Moreover, the Drug metabolism entry in data set [5] is “Metabolite_Detected”.

For `COc1ccc(-c2[nH]nc(C)c2-c2nc(CO)c3c(=O)[nH]c(C)nn23)cn1`, in [2], the Papp at 1.5 h was less than 0.5 ×10⁻⁶ cm/s. Moreover, the Stability entry in data set [3] is recorded as “Stable”. Further, in data set [4], the Drug metabolism entry is recorded as “Metabolite_Detected”.

As to `COc1ccc(Cc2nn3c([C@@H](C(O)CC(O)c4ccccc4)[C@H](C)O)nc(C)c3c(=O)[nH]2)cc1OC` (stereo partly specified), the hepatocyte CLint at 1 µM in data set [6] came out at 4.3 µL/min/1e6 cells. Moreover, in the data set on Liver, the Drug metabolism result is “Metabolite_Detected”.

On to `Cc1nn2c(-c3c(C)n[nH]c3-c3ccc(C(F)(F)F)cc3)nc(C(F)F)c2c(=O)[nH]1`, for which the hepatocyte CLint at 1 µM in [6] was found to be 6.4 µL/min/1e6 cells. In addition, the Papp at 1.5 h in data set [2] turned out to be 10 ×10⁻⁶ cm/s. The Drug metabolism entry in data set [7] is reported as “Metabolite_Detected”.

Consider `Cc1nn2c(-c3c(CO)nn(C)c3-c3ccc(C(F)(F)F)cc3)nc(C(F)F)c2c(=O)[nH]1`, for which the hepatocyte CLint at 1 µM in data set [6] stood at 5.5 µL/min/1e6 cells. Besides, the Papp at 1.5 h in [2] came out at 6.3 ×10⁻⁶ cm/s. Besides, in [7], the Drug metabolism entry was “Metabolite_Detected”.

As for `COc1ccc(Cc2nn3c([C@@H](CCC(=O)c4ccccc4)[C@H](C)O)nc(C)c3c(=O)[nH]2)cc1OC`, in data set [6], the hepatocyte CLint at 1 µM is 32 µL/min/1e6 cells. Also, the Drug metabolism entry in the data set on Liver is reported as “Metabolite_Detected”.

`COc1ccc(Cc2nn3c([C@@H](CCC(O)c4ccccc4)[C@@H](C)O)nc(C)c3c(=O)[nH]2)cc1OC` (stereo in doubt) registered a CLint in [6] (hepatocytes, 1 µM) of 17 µL/min/1e6 cells. Further, the Papp with MDCKII-LE amounted to 2.2 ×10⁻⁶ cm/s.

Regarding `Cc1nn2c(-c3c(C)nn(C)c3-c3ccc(C(F)(F)F)c(C)c3)nc(C)c2c(=O)[nH]1`, the Drug metabolism entry in data set [8], in data set [9], in [10], in data set [11], in data set [12] and in data set [13] was “Metabolite_Detected” each time. For the same compound, the hepatocyte CLint at 1 µM in data set [6] turned out to be 19 µL/min/1e6 cells. Further, the Papp at 1.5 h in data set [2] turned out to be 28 ×10⁻⁶ cm/s.

`COc1ccc(-c2c(-c3nc(CO)c4c(=O)[nH]c(C)nn34)c(C)nn2C)cn1`: the Papp at 1.5 h in data set [2] was 0.76 ×10⁻⁶ cm/s. The Stability result in data set [3] is “Stable”. For the same compound, the Drug metabolism result in [4] was “Metabolite_Detected”.

With `Cc1nn2c(-c3c(C=O)nn(C)c3-c3ccc(C(F)(F)F)cn3)nc(C)c2c(=O)[nH]1`, in data set [6], the hepatocyte CLint at 1 µM came to 14.7 µL/min/1e6 cells. Besides, in [2], the Papp at 1.5 h amounted to 1.2 ×10⁻⁶ cm/s. Besides, the Drug metabolism result in data set [5] was “Metabolite_Detected”.

As usually defined, the IC50 is the concentration needed to halve the response being measured. What is called Papp is a coefficient for how fast a substance crosses the barrier.
